Source: ChEMBL document CHEMBL3112561, “Small molecule disruptors of the glucokinase-glucokinase regulatory protein interaction: 2. Leveraging structure-based drug design to identify analogues with improved pharmacokinetic profiles” (J Med Chem, 2014)
pEC50: −log10 of the molar value.

Key:
Liver microsome [1] = assay: Drug metabolism in human liver microsomes assessed as oxidation of bicyclic morpholine ring; format: ADME
Liver microsome [2] = assay: Drug metabolism in rat liver microsomes assessed as oxidation of bicyclic morpholine ring; format: ADME
Mus musculus [3] = assay: Unbound maximum concentration in C57Bl6 mouse at 100 mg/kg, po; format: ADME, organism-based; design: dose 100 mg/kg, route oral; settings: in vivo
[4] = Ratio of EC50 for induction of GK translocation from nucleus to cytoplasm of mouse hepatocytes to ratio of unbound maximum concentration in C57Bl6 mouse; design: species or system Hepatocyte
[5] = Fraction unbound in rat plasma at 10 mg/kg, po by rapid equilibrium dialysis method; format: ADME, organism-based; design: dose 10 mg/kg, route oral
How it was run: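 Plasma fraction unbound measured by rapid equilibrium dialysis.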

[6] = Mean residence time in rat at 10 mg/kg, po; format: ADME, organism-based; design: dose 10 mg/kg, route oral; settings: in vivo
How it was run: (§1)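 Oral PK at 10 mg/kg in 1% Tween 80, 2% HPMC, 97% water, […]; mean residence time from plasma profile.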

[7] = Oral bioavailability in rat at 10 mg/kg; format: ADME, organism-based; settings: in vivo
[8] = Clearance in rat at 2 mg/kg, iv; format: ADME, organism-based; design: dose 2 mg/kg, route intravenous; settings: in vivo
[9] = Volume of distribution at steady state in rat at 2 mg/kg, iv; format: ADME, organism-based; design: dose 2 mg/kg, route intravenous; settings: in vivo, read-out: Vdss
How it was run: (§2)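 Intravenous PK at 2 mg/kg in 100% DMSO; steady-state volume of distribution derived from plasma profile.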

[10] = Intrinsic clearance in human liver microsomes at 1 uM after 30 mins in presence of NADPH; format: ADME; settings: read-out: CLH
[11] = target: T1, Glucokinase regulatory protein (Mus musculus, UniProt Q91X44); assay: Induction of GK translocation from nucleus to cytoplasm of mouse hepatocytes preincubated for 20 mins followed by glucose challenge measured after 40 mins by Hoechst 33342 staining-based assay; format: cell-based, Hepatocyte
T1 sequence (Q91X44 whole entry): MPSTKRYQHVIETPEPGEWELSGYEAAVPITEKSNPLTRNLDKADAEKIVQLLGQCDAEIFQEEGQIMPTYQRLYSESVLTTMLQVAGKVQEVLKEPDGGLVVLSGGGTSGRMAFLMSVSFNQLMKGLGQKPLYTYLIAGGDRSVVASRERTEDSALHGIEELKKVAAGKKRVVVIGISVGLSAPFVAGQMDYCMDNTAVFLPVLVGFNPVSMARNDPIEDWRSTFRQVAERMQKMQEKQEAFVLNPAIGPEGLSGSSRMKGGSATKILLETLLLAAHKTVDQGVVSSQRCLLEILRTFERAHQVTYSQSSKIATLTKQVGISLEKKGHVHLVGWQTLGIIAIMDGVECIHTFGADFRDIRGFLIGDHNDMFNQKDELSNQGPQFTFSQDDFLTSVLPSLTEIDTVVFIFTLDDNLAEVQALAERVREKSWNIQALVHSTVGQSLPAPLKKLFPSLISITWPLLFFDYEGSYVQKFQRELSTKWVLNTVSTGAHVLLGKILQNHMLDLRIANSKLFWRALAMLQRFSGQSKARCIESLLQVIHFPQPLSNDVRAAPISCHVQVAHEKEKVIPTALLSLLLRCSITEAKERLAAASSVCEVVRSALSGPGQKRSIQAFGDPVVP

Plasma [12] = assay: Unbound plasma concentration in insulin-resistant db/db mouse at 30 mg/kg, po measured at 6 hrs; format: ADME, organism-based; design: dose 30 mg/kg, route oral; settings: in vivo
How it was run: (§3)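 Fed db/db mice dosed orally (10, 30, 100 mg/kg) in 2% HPMC/1% Tween 80 vehicle, pH 2.2 (MSA), gavaged at 9:00 AM. A 15 μL whole-blood sample taken at 6 h post-dose for drug exposure, reported as unbound plasma concentration.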

Plasma [13] = assay: Unbound plasma concentration in insulin-resistant db/db mouse at 100 mg/kg, po measured at 6 hrs; format: ADME, organism-based; design: dose 100 mg/kg, route oral; settings: in vivo; how it was run: as §3
Plasma [14] = assay: Unbound plasma concentration in insulin-resistant db/db mouse at 10 mg/kg, po measured at 6 hrs; format: ADME, organism-based; design: dose 10 mg/kg, route oral; settings: in vivo; how it was run: as §3
Mus musculus [15] = assay: Unbound maximum concentration in C57Bl6 mouse at 10 mg/kg, po; format: ADME, organism-based; design: dose 10 mg/kg, route oral; settings: in vivo
[16] = Oral bioavailability in C57Bl6 mouse at 10 mg/kg; format: ADME, organism-based; settings: in vivo
[17] = Mean residence time in C57Bl6 mouse at 10 mg/kg, po; format: ADME, organism-based; design: dose 10 mg/kg, route oral; settings: in vivo; how it was run: as §1
[18] = Volume of distribution at steady state in C57Bl6 mouse at 2 mg/kg, iv; format: ADME, organism-based; design: dose 2 mg/kg, route intravenous; settings: in vivo, read-out: Vdss; how it was run: as §2

Row | Drug metabolism (Liver microsome [1]) | Drug metabolism (Liver microsome [2]) | fCmax (Mus musculus [3]) | fraction unbound [5] | MRT [6] | bioavailability [7] | clearance [8] | Vd [9] | microsomal CLint at 1 µM [10] | pEC50 [11] | Cp(f) (Plasma [12]) | Cp(f) (Plasma [13]) | Cp(f) (Plasma [14]) | fCmax (Mus musculus [15]) | bioavailability [16] | MRT [17] | Vd [18] | SMILES | Ratio [4]
1 | Active | Active | 0.032 µM | 0.037 | 4.4 h | 7% | 68.3 mL/min/kg | 8.3 L/kg | 353 µL/min/mg | 5.75 | – | – | – | – | – | – | – | C[C@H]1COCCN1C[C@H]1CN(S(=O)(=O)c2cccs2)CCN1c1ccc([C@@](C)(O)C(F)(F)F)cc1 | 50
2 | – | – | – | – | 4.6 h | 82% | – | 1.6 L/kg | – | – | 240 nM | 786 nM | 58 nM | 0.292 µM | 39% | 5.3 h | 1 L/kg | CC#C[C@H]1CN(S(=O)(=O)c2ccc(N)nc2)CCN1c1ccc([C@@](C)(O)C(F)(F)F)cc1 | –
